Consider two compounds from ChEMBL document CHEMBL5260793, “Novel pyrazolo[3,4-d]pyrimidine with 4-(1H-benzimidazol-2-yl)-phenylamine as broad spectrum anticancer agents: Synthesis, cell based assay, topoisomerase inhibition, DNA intercalation and bovine serum albumin studies” (Eur J Med Chem, 2017).

Data set [1] has as its system Panel colon (Carcinoma cell lines). Description: Anticancer activity against human Panel colon (Carcinoma cell lines) assessed as cell growth inhibition incubated for 48 hrs by Sulphorhodamine B assay. The format is functional. The procedure, abridged: (§1)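 NCI-60 five-dose screen. Cells in RPMI 1640 with 5% FBS and 2 mM L-glutamine were plated at 5,000–40,000 cells/well and held 24 h before dosing. Compounds came from DMSO stocks and were given at five concentrations (10-fold or ½-log dilutions) for 48 h at 37 °C. Adherent cells were TCA-fixed and stained with SRB; A515 was read. GI50 was set from growth = 50% and TGI from Ti = Tz, using Tz/C/Ti.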
A general note: Sulforhodamine B stains cellular protein and so reports cell mass.

Data set [2] concerns Panel renal (Carcinoma cell lines). Description: Anticancer activity against human Panel renal (Carcinoma cell lines) assessed as cell growth inhibition incubated for 48 hrs by Sulphorhodamine B assay. In kind it is functional. The gist of the method:
as §1

Data set [3] has as its system Panel prostate (Carcinoma cell lines). Description: Anticancer activity against human Panel prostate (Carcinoma cell lines) assessed as cell growth inhibition incubated for 48 hrs by Sulphorhodamine B assay. The format is functional. The procedure, abridged:
as §1

The test system of data set [4] is Panel colon (Carcinoma cell lines). Description: Anticancer activity against human Panel colon (Carcinoma cell lines) assessed as total growth inhibition incubated for 48 hrs by Sulphorhodamine B assay. In kind it is functional. The procedure, abridged: as §1
Data set [5] deals with Panel ovarian (Carcinoma cell lines). Description: Anticancer activity against human Panel ovarian (Carcinoma cell lines) assessed as total growth inhibition incubated for 48 hrs by Sulphorhodamine B assay. In kind it is functional.
Data set [6] relates to Panel prostate (Carcinoma cell lines). The experiment in a line: Anticancer activity against human Panel prostate (Carcinoma cell lines) assessed as total growth inhibition incubated for 48 hrs by Sulphorhodamine B assay. In kind it is functional. The procedure, abridged: as §1
Data set [7] deals with Panel leukemia (Carcinoma cell lines). The experiment in a line: Anticancer activity against human Panel leukemia (Carcinoma cell lines) assessed as lethality incubated for 48 hrs by Sulphorhodamine B assay. In kind it is functional.
A short description of data set [8]: Anticancer activity against human Non-small cell lung cancer cell line assessed as lethality incubated for 48 hrs by Sulphorhodamine B assay. In kind it is functional.
The test system of data set [9] is Calf thymus DNA. The experiment in a line: Binding affinity to calf thymus DNA assessed as maximum absorption wavelength shift at pH 7.4 at 10 uM by UV-vis absorption spectroscopy. In kind it is nucleic-acid assay. The conditions noted are these: Bos taurus. The gist of the method:
(§2)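 Absorption titration at 300 K in a 1 cm cell, background subtracted. Compound was fixed (10 μM per legend; 20 μM in methods) with ct-DNA added up to 15–20 μM in 10 mM phosphate buffer, pH 7.4 (A260/A280 1.82). A buffer-addition control was run. K was taken from the 1/(Af−Aobs) vs 1/[DNA] fit.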

Data set [10] relates to Calf thymus DNA. The experiment in a line: Binding affinity to calf thymus DNA assessed as hypochromicity at pH 7.4 at 10 uM by UV-vis absorption spectroscopy. In kind it is nucleic-acid assay. The conditions noted are these: Bos taurus. The gist of the method:
as §2

The target in data set [11] is Albumin (Bos taurus, UniProt P02769). The experiment in a line: Binding affinity to bovine serum albumin assessed as decrease in fluorescence intensity at pH 7.4 at 0 to 30 uM by fluorescence quenching method. The conditions noted are these: cattle.

SMILES strings stand for the structures. Active and inactive are the calls of the source. The rule behind the calls is not given here.

Chain of Albumin (P02769 whole entry): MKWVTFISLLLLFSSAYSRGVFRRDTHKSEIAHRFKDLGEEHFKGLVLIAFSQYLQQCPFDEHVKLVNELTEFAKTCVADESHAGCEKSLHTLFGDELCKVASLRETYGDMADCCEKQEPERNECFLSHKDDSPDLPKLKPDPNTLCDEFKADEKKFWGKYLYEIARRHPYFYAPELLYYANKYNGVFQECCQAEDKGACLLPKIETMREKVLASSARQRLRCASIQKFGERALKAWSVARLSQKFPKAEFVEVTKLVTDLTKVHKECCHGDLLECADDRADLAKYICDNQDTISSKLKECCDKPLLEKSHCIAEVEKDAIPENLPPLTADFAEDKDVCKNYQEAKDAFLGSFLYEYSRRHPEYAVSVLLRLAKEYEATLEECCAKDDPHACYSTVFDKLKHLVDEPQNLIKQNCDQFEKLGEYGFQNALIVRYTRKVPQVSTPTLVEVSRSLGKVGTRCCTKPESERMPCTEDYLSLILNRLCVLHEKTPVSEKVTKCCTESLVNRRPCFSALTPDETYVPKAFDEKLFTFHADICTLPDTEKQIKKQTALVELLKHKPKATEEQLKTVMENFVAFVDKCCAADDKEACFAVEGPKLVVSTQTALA

What is called GI50 is the concentration that inhibits growth by half. For orientation: TGI means the concentration at which net growth stops. As a reminder, the LC50 is the concentration that kills 50% of the test population. As to `Fc1ccc(Nc2nc(Nc3ccc(-c4nc5ccccc5[nH]4)cc3)c3cn[nH]c3n2)cc1`, the values for the GI50 in data set [1], in data set [2] and in data set [3] were 1.78 µM, 1.84 µM and 1.95 µM, respectively. Further, the values for the TGI in [4], in data set [5] and in data set [6] were 3.83 µM, 6.77 µM and 4.14 µM, respectively. Also, the LC50 in data set [7] is above 100 µM. For the same compound, the LC50 (lethal concentration, 50% cell kill) in data set [8] amounted to 32.5 µM. In addition, the Activity in data set [9] is 257 nm; in [11], “Active”. For the same compound, the result in data set [10] was Active.

With `OCCN1CCN(c2nc(Nc3ccc(-c4nc5ccccc5[nH]4)cc3)c3cn[nH]c3n2)CC1`, the GI50 stood at 0.72 µM in data set [1], 1.76 µM in [2] and 1.49 µM in data set [3]. The values for the TGI in data set [4], in data set [5] and in [6] were 2.12 µM, 3.59 µM and 2.96 µM, respectively. In addition, the LC50 in [7] was above 100 µM. In addition, the LC50 (lethal concentration, 50% cell kill) in data set [8] came to 6.26 µM. Further, the figures for the Activity in data set [9] and in [11] were 259 nm and “Active”, respectively. Besides, the result in data set [10] was Active.
